Laboratory results published in BindingDB's records for doi:10.1021/jm960652r (Genentech, 1997).

Columns and labels:
[1] = molecular target: T1, Integrin alpha-IIb/beta-3 (Homo sapiens, UniProt P08514+P05106); test: Inhibition of thrombin-induced platelet aggregation assay at 20 uM
[2] = molecular target: T1, Integrin alpha-IIb/beta-3; test: Inhibition of 17.5 uM ADP-induced platelet aggregation of human platelet-rich plasma
How it was run: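 Aggregation of human platelets in platelet-rich plasma. Values are the average of at least 3 determinations.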

T1 sequence (P05106 27-788 limits assumed): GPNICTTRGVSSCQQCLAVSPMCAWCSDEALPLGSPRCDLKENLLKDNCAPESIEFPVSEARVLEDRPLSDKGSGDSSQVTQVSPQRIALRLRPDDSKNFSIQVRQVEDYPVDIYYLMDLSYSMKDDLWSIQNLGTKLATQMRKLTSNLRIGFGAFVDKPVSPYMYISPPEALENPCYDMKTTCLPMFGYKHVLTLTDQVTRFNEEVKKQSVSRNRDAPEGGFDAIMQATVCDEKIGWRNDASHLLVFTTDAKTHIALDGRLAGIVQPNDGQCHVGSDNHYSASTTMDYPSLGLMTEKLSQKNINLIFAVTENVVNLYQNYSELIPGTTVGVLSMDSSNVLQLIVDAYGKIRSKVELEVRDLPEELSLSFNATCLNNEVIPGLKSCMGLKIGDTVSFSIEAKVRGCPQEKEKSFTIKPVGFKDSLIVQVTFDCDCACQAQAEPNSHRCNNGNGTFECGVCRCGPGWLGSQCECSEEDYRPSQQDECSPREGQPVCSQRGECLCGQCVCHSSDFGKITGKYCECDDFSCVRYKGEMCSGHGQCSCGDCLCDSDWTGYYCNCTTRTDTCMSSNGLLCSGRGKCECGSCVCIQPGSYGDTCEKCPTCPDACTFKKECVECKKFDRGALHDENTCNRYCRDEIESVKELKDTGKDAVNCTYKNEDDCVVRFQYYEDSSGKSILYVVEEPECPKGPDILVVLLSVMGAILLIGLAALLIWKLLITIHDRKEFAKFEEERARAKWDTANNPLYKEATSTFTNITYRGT
T1 sequence (P08514 32-887 limits assumed): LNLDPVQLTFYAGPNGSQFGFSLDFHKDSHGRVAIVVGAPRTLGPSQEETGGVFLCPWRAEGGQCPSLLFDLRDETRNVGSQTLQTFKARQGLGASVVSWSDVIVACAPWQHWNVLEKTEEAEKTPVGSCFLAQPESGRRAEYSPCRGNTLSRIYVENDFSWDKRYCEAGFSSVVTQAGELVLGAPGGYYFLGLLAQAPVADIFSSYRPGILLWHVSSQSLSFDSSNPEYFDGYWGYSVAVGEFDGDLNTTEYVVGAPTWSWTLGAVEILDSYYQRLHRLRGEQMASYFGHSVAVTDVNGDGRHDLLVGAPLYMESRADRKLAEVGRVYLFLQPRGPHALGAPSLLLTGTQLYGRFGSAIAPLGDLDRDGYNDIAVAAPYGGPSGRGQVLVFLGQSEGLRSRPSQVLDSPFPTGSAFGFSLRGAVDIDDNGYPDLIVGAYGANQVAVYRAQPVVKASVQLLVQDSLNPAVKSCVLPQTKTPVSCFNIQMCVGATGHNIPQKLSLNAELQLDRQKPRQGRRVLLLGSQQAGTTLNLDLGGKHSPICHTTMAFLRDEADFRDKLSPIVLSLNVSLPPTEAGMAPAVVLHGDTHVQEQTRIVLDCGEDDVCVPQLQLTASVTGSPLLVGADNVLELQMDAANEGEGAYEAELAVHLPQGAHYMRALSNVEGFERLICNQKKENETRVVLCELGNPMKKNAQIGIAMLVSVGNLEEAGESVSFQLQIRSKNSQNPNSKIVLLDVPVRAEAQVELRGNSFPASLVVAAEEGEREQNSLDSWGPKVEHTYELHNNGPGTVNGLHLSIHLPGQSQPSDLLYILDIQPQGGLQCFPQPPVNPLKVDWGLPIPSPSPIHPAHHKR
T1 sequence (P08514 891-1039 limits assumed): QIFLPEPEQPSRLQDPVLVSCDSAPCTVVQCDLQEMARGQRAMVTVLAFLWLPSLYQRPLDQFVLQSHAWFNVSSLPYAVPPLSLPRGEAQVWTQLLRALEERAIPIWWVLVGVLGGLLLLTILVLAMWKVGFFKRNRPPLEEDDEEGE

SMILES	IC50 [1] [µM]	IC50 [2] [µM]
CN1C(=O)CN(CCC(=O)O)C(=O)c2cc(C#Cc3ccc(C(=N)N)cc3)ccc21 [3-[7-(4-Carbamimidoyl-phenylethynyl)-1-methyl-2,5-dioxo-1,2,3,5-tetrahydro-benzo[e][1,4]diazepin-4-yl]-propionic acid(G6249)]	0.213	
C[C@@H](CC(=O)O)N1CC(=O)N(C(C)(C)C)c2ccc(C#Cc3ccc(C(=N)N)cc3)cc2C1=O [(S)-3-[1-tert-Butyl-7-(4-carbamimidoyl-phenylethynyl)-2,5-dioxo-1,2,3,5-tetrahydro-benzo[e][1,4]diazepin-4-yl]-butyric acid]		0.092
C[C@@H](CC(=O)O)N1CC(=O)N(C)c2ccc(C#Cc3ccc(C(=N)N)cc3)cc2C1=O [(S)-3-[7-(4-Carbamimidoyl-phenylethynyl)-1-methyl-2,5-dioxo-1,2,3,5-tetrahydro-benzo[e][1,4]diazepin-4-yl]-butyric acid]	0.138	0.078
C[C@H](CC(=O)O)N1CC(=O)N(C)c2ccc(C#Cc3ccc(C(=N)N)cc3)cc2C1=O [(R)-3-[7-(4-Carbamimidoyl-phenylethynyl)-1-methyl-2,5-dioxo-1,2,3,5-tetrahydro-benzo[e][1,4]diazepin-4-yl]-butyric acid]		0.82
C[C@@H](CC(=O)O)N1CC(=O)N(C(C)(C)C)c2c(Cl)cc(C#Cc3ccc(C(=N)N)cc3)cc2C1=O [(S)-3-[1-tert-Butyl-7-(4-carbamimidoyl-phenylethynyl)-9-chloro-2,5-dioxo-1,2,3,5-tetrahydro-benzo[e][1,4]diazepin-4-yl]-butyric acid]	0.06	0.034
C[C@H](CC(=O)O)N1CC(=O)N(C(C)(C)C)c2c(Cl)cc(C#Cc3ccc(C(=N)N)cc3)cc2C1=O [(R)-3-[1-tert-Butyl-7-(4-carbamimidoyl-phenylethynyl)-9-chloro-2,5-dioxo-1,2,3,5-tetrahydro-benzo[e][1,4]diazepin-4-yl]-butyric acid]		1.3
C[C@@H](CC(=O)O)N1CC(=O)N(C)c2c(Cl)cc(C#Cc3ccc(C(=N)N)cc3)cc2C1=O [(S)-3-[7-(4-Carbamimidoyl-phenylethynyl)-9-chloro-1-methyl-2,5-dioxo-1,2,3,5-tetrahydro-benzo[e][1,4]diazepin-4-yl]-butyric acid]	0.313	0.159
